Test results taken from ChEMBL document CHEMBL4376859, “Prodrugs for nitroreductase-based cancer therapy-3: Antitumor activity of the novel dinitroaniline prodrugs/Ssap-NtrB enzyme suicide gene system: Synthesis, in vitro and in silico evaluation in prostate cancer” (Eur J Med Chem, 2020).
pIC50, pKi: −log10 of the molar value. The source made the active and inactive calls. No cut-off for these calls is given here.

Experiments:
PC-3 [1] = experiment: Cytotoxicity against human PC3 cells assessed as reduction in cell viability after 48 hrs by SRB assay; type: functional, cell-based
Summary of the method: (§1)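 Compounds were reduced outside the cells by purified His-tag (Ni column) Ssap-NtrB. The reaction mix held 600 µM NADH and compound (150, 39, 9 µM, or 180, 18, 1.8 nM) and was applied to PC-3 cells. Controls were compound alone in 25 mM Tris/HCl pH 7.5, and enzyme alone at 31 µg/mL. After 48 h, SRB absorbance was read at 492 nm and converted to % viability.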

Putative nitroreductase [2] = biological target: T1, Putative nitroreductase (Staphylococcus saprophyticus subsp. saprophyticus (strain ATCC 15305 / DSM20229 / NCIMB 8711 / NCTC 7292 / S-41), UniProt Q4A0P1); experiment: Substrate activity at Staphylococcus saprophyticus nitroreductase expressed in Escherichia coli BL21 (DE3) assessed as retention time by HPLC analysis; type: ADME
T1 sequence (Q4A0P1 whole entry): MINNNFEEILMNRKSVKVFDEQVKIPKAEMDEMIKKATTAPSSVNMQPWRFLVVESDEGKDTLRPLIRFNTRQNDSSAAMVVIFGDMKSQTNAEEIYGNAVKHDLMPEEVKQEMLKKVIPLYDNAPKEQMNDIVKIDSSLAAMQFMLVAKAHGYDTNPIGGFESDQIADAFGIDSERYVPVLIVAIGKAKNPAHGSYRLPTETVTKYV

[3] = Cytotoxicity against human HUVEC cells assessed as cell viability at 9 to 150 uM after 48 hrs by MTT assay relative to control; type: cell-based; settings: read-out: Activity
Summary of the method: (§2)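 Hep3B hepatoma, PC-3 prostate cancer and HUVEC (healthy control) cells were exposed to nitro compounds at 150, 75, 38, 19 and 9 µM for 24 h and 48 h. Viability was read by MTT assay, and IC50 values were derived from the growth inhibition curves.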

PC-3 [4] = experiment: Cytotoxicity against human PC3 cells assessed as cell viability at 9 to 150 uM after 24 hrs by MTT assay relative to control; type: functional; summary of the method: as §2
Hep 3B2 [5] = experiment: Cytotoxicity against human Hep3B cells assessed as cell viability at 9 to 150 uM after 48 hrs by MTT assay relative to control; type: functional; summary of the method: as §2
Hep 3B2 [6] = experiment: Cytotoxicity against human Hep3B cells assessed as cell viability at 9 to 150 uM after 24 hrs by MTT assay relative to control; type: functional; summary of the method: as §2
PC-3 [7] = experiment: Cytotoxicity against human PC3 cells assessed as cell viability at 9 to 150 uM after 48 hrs by MTT assay relative to control; type: functional; summary of the method: as §2
Putative nitroreductase [8] = biological target: T1, Putative nitroreductase; experiment: Substrate activity at Staphylococcus saprophyticus nitroreductase NtrB assessed as Kcat/Km using NADPH as cofactor in Tris-Cl buffer at pH 7.5 by HPLC analysis relative to CB1954/NfsB; type: ADME
PC-3 [9] = experiment: Cytotoxicity against human PC3 cells […] Staphylococcus saprophyticus nitroreductase NtrB assessed as reduction in cell viability in presence of NADH as cofactor after 48 hrs by SRB assay; type: functional, cell-based; settings: PC-3, 48 h; summary of the method: as §1
[10] = Cytotoxicity against human HUVEC cells assessed as cell viability at 9 to 150 uM after 24 hrs by MTT assay relative to control; type: cell-based; settings: read-out: Activity; summary of the method: as §2
Putative nitroreductase [11] = biological target: T1, Putative nitroreductase; experiment: Substrate activity at Staphylococcus saprophyticus nitroreductase NtrB assessed as enzyme specific activity using NADH as cofactor in Tris-Cl buffer at pH 7.5 by HPLC analysis; type: ADME
HUVEC [12] = experiment: Cytotoxicity against human HUVEC cells assessed as cell viability after 24 hrs by MTT assay; type: cell-based; summary of the method: as §2
PC-3 [13] = experiment: Cytotoxicity against human PC3 cells assessed as cell viability after 24 hrs by MTT assay; type: functional, cell-based; summary of the method: as §2
Hep 3B2 [14] = experiment: Cytotoxicity against human Hep3B cells assessed as cell viability after 48 hrs by MTT assay; type: functional, cell-based; summary of the method: as §2
HUVEC [15] = experiment: Cytotoxicity against human HUVEC cells assessed as cell viability after 48 hrs by MTT assay; type: cell-based; settings: human, huvec; summary of the method: as §2
PC-3 [16] = experiment: Cytotoxicity against human PC3 cells assessed as cell viability after 48 hrs by MTT assay; type: functional, cell-based; summary of the method: as §2
Hep 3B2 [17] = experiment: Cytotoxicity against human Hep3B cells assessed as cell viability after 24 hrs by MTT assay; type: functional, cell-based; summary of the method: as §2
[18] = Substrate activity at Escherichia coli nitroreductase nfsA assessed as ratio of Kcat/Km using NADPH as cofactor in Tris-Cl buffer at pH 7.5 by spectrophotometric method based Michaelis-Menten plot analysis relative to CB1954/NfsB
Putative nitroreductase [19] = biological target: T1, Putative nitroreductase; experiment: Substrate activity at Staphylococcus saprophyticus nitroreductase NtrB assessed as ratio of Kcat/Km using NADPH as cofactor in Tris-Cl buffer at pH 7.5 incubated for 30 mins by HPLC analysis relative to CB1954/NfsB; type: ADME; settings: pH 7.5, 0.5 h
Nitroreductase = biological target: T2, Nitroreductase (Bacillus amyloliquefaciens, UniProt Q8VSR5); experiment: Substrate activity at Bacillus amyloliquefaciens nitroreductase ywrO assessed as ratio of Kcat/Km using NADPH as cofactor in sodium phosphate buffer at pH 7.5 by HPLC analysis relative to CB1954/NfsB; type: ADME
T2 sequence (Q8VSR5 whole entry): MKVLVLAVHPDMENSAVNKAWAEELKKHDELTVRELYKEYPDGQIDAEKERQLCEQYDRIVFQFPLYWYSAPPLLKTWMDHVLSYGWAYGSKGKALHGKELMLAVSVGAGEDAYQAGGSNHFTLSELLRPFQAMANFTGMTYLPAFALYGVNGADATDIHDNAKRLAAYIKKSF

Putative nitroreductase [20] = biological target: T1, Putative nitroreductase; experiment: Binding affinity to Staphylococcus saprophyticus nitroreductase NtrB
Putative nitroreductase [21] = biological target: T1, Putative nitroreductase; experiment: Substrate activity at Staphylococcus saprophyticus nitroreductase NtrB assessed as Km using NADPH as cofactor in Tris-Cl buffer at pH 7.5 incubated for 30 mins by HPLC analysis; type: ADME; settings: pH 7.5, 0.5 h
Putative nitroreductase [22] = biological target: T1, Putative nitroreductase; experiment: Substrate activity at Staphylococcus saprophyticus nitroreductase NtrB assessed as Kcat using NADPH as cofactor in Tris-Cl buffer at pH 7.5 incubated for 30 mins by HPLC analysis; type: ADME; settings: pH 7.5, 0.5 h
[23] = biological target: T3, Oxygen-insensitive NAD(P)H nitroreductase (Escherichia coli K-12, UniProt P38489); experiment: Substrate activity at Escherichia coli nitroreductase nfsB assessed as Kcat using NADH as cofactor in Tris-Cl buffer at pH 7.5 by spectrophotometric method; type: ADME
T3 sequence (P38489 whole entry): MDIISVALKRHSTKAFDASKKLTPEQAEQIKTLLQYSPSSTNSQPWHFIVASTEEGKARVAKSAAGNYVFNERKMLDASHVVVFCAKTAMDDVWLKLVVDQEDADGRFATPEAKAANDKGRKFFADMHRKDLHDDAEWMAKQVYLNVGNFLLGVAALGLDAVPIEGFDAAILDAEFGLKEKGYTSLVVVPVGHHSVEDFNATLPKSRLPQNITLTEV

Putative nitroreductase [24] = biological target: T1, Putative nitroreductase; experiment: Substrate activity at Staphylococcus saprophyticus nitroreductase NtrB assessed as ratio of Kcat/Km using NADPH as cofactor in Tris-Cl buffer at pH 7.5 incubated for 30 mins by HPLC analysis; type: ADME; settings: pH 7.5, 0.5 h
nitroreductase nfsA = experiment: Substrate activity at Escherichia coli nitroreductase nfsA assessed as Km using NADPH as cofactor in Tris-Cl buffer at pH 7.5 by spectrophotometry based Michaelis-Menten plot analysis; type: ADME; settings: Escherichia coli nitroreductase nfsA enzyme
[25] = biological target: T3, Oxygen-insensitive NAD(P)H nitroreductase; experiment: Substrate activity at Escherichia coli nitroreductase nfsB assessed as ratio of Kcat/Km using NADH as cofactor in Tris-Cl buffer at pH 7.5 by spectrophotometric method based Michaelis-Menten plot analysis; type: ADME
[26] = biological target: T3, Oxygen-insensitive NAD(P)H nitroreductase; experiment: Substrate activity at Escherichia coli nitroreductase nfsB assessed as ratio of Kcat/Km using NADH as cofactor in Tris-Cl buffer at pH 7.5 by spectrophotometric method based Michaelis-Menten plot analysis relative to CB1954/NfsB; type: ADME
[27] = biological target: T3, Oxygen-insensitive NAD(P)H nitroreductase; experiment: Substrate activity at Escherichia coli nitroreductase nfsB assessed as Km using NADH as cofactor in Tris-Cl buffer at pH 7.5 by spectrophotometric method based Michaelis-Menten plot analysis; type: ADME
[28] = Substrate activity at Escherichia coli nitroreductase nfsA assessed as Kcat using NADPH as cofactor in Tris-Cl buffer at pH 7.5 by spectrophotometric method; type: ADME
[29] = Substrate activity at Escherichia coli nitroreductase nfsA assessed as ratio of Kcat/Km using NADPH as cofactor in Tris-Cl buffer at pH 7.5 by spectrophotometry based Michaelis-Menten plot analysis; type: ADME

Row | SMILES | Activity (PC-3 [1]) | Retention_time (Putative nitroreductase [2]) [min] | viability at 48 h, up to 150 µM [3] [%] | Activity (PC-3 [4]) | Activity (Hep 3B2 [5]) | Activity (Hep 3B2 [6]) | Activity (PC-3 [7]) | pIC50 (PC-3 [9]) | viability at 24 h, up to 150 µM [10] [%] | also measured
1 | O=[N+]([O-])c1ccc(Nc2ccc3ccccc3c2)c([N+](=O)[O-])c1 | inactive | 20.13 | > 80 | 51 - 80% | 51 - 80% | 51 - 80% | >80% | 5.29 | > 80 | fold change (FC) (Putative nitroreductase [8]): 1.48
2 | O=[N+]([O-])c1cc([N+](=O)[O-])c(Nc2ccc(Cl)cc2)cc1Nc1ccc(Cl)cc1 |  | 35 | 51 to 80 |  | 51 - 80% | 51 - 80% | 51 - 80% |  |  | Activity (Putative nitroreductase [11]): 5.77 U/mg; pIC50 (HUVEC [12]; Homo sapiens, HUVEC): 4.06; pIC50 (PC-3 [13]; Homo sapiens, PC-3, 24 h, read-out: IC50): 3.82
3 | O=[N+]([O-])c1ccc(Nc2ccccc2)c([N+](=O)[O-])c1 | inactive | 18.41 | > 80 | >80% |  |  | >80% |  | > 80 | pIC50 (Hep 3B2 [14]): 3.82; Activity (HUVEC [15]): Non-Toxic; Activity (HUVEC [12]; human, huvec): Non-Toxic; IC50 (PC-3 [16]): Not Active; IC50 (PC-3 [13]; pc-3): Not Active; pIC50 (Hep 3B2 [17]): 4.07
4 | NC(=O)c1cc(N2CC2)c([N+](=O)[O-])cc1[N+](=O)[O-] [TRETAZICAR] | inactive |  | > 80 | >80% | >80% | >80% | >80% | 8.75 | > 80 | fold change (FC) [18]: 13.04; fold change (FC) (Putative nitroreductase [19]): 0.38; fold change (FC) (Nitroreductase): 2.37; pKi (Putative nitroreductase [20]): 5.22; Km (Putative nitroreductase [21]): 1070 µM; Kcat (Putative nitroreductase [22]): 2.26 s⁻¹; Kcat [23]: 62 s⁻¹; Kcat/Km (Putative nitroreductase [24]): 2120 M⁻¹ s⁻¹; Km (nitroreductase nfsA): 220 µM; Kcat/Km [25]: 5600 M⁻¹ s⁻¹; fold change (FC) [26]: 1; Km [27]: 11000 µM; Kcat [28]: 16 s⁻¹; Kcat/Km [29]: 73000 M⁻¹ s⁻¹
